Experimental data from article PMC11582619 (Communications Biology, 2024).
“Also recorded” adds a separate entry of the source.

Assays:
HepG2 cells [1] = experiment: Oil Red O staining of ethanol-induced lipid storage in HepG2 cells; format: cell-based, human; details: compound 7.5 μmol/L
[2] = Plasma concentration of SSa, SSB1 and SGA after oral SSa; format: in vivo, mice; details: for course of plasma level after administration (in words): after oral SSa 50 mg/kg
In short: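 Mice fasted 24 h, then given SSa 50 mg/kg by oral gavage. About 100 µL retro-orbital blood taken at 0, 0.5, 1, 2, 4, 6, 8, 10, 12 and 24 h; 9 mice per time point, three mice pooled per sample, n = 3. Plasma SSa, SSB1 and SGA measured by UHPLC-MS/MS against plasma-matrix calibration and QC standards. AUC by moment analysis with log-trapezoidal method.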

HepG2 cells [3] = experiment: ROS levels by flow cytometry in ethanol-treated HepG2 cells; format: cell-based, human; details: ethanol + compound
[4] = tested on: liver, kidney, spleen, lung and heart; experiment: Short-term toxicity of SSa, 14 days by gavage, HE staining of organs; format: in vivo; details: male C57BL/6J mice, SSa 15 mg/kg/daily
[5] = cited from earlier work
SIRT1 [6] = experiment: Hepatic SIRT1 protein over time after gavage with SSa solution; format: in vivo, mice; details: 0-12 h after gavage with SSa solution
[7] = tested on: chronic-plus-binge ethanol-fed mice with hepatic SIRT1 knockdown; experiment: NIAAA model in mice with hepatic SIRT1 knockdown; format: in vivo, C57BL/6J mice
In short: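 Hepatic SIRT1 knockdown in C57BL/6J mice by tail-vein AAV8-TBG-miR30 shRNA against mouse SIRT1, with ZsGreen tag (1 × 10^12 vg/mouse); AAV8-TBG-ZsGreen as control. Four weeks later: NIAAA chronic-plus-binge ethanol model with oral test compound once daily for 7 days. Knockdown checked by liver ZsGreen fluorescence and SIRT1 western blot. Body weight tracked, n = 6.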

[8] = tested on: SIRT1, PGC-1α, PPAR-α, Deptor, mTOR, p-mTOR (liver); experiment: Western blot of liver proteins, with or without hepatic SIRT1 knockdown; format: in vivo, C57BL/6J mice; details: ethanol-fed mice, oral SSa
[9] = tested on: chronic-plus-binge ethanol-fed mice; experiment: Chronic-plus-binge ethanol-fed; format: in vivo, C57BL/6J mice
SIRT1 [10] = experiment: Immunostaining targeting SIRT1 in mouse liver; format: in vivo, C57BL/6J mice; details: ethanol-fed mice, oral SSa
In short: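 Male C57BL/6J mice (8 weeks) on the NIAAA chronic-plus-binge model: 5 days of Lieber–DeCarli control liquid diet, then 5% (v/v) ethanol liquid diet for 14 days. Oral SSa 5, 10 or 15 mg/kg once daily for 7 days. Day-15 oral ethanol binge; harvest under isoflurane 9 h later. Livers fixed in 4% paraformaldehyde, 5 µm sections, SIRT1 immunofluorescence imaged confocally; n = 3.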

[11] = tested on: SIRT1, SREBP-1C, PPAR-α and their target genes (liver mRNA); experiment: qRT-PCR of lipid metabolism genes and SIRT1 in liver of ALD mice; format: in vivo, C57BL/6J mice; details: ethanol-fed mice, oral SSa
In short: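 NIAAA chronic-plus-binge model in C57BL/6J mice: 14-day 5% ethanol Lieber–DeCarli diet, oral SSa (5–15 mg/kg) daily for 7 days, ethanol binge on day 15, liver harvested 9 h later. Liver mRNA measured by SYBR Green qRT-PCR (25 nmol/L primers), β-actin reference, delta-delta Ct method. Protein by western blot: 20 µg per lane, 10% SDS-PAGE, ECL detection.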

[12] = target: T1, Recombinant human SIRT1 protein (Homo sapiens, UniProt Q96EB6); experiment: Microscale thermophoresis; format: binding; details: Kd between SIRT1 and compound (MST), recombinant human SIRT1, RED-NHS labelled
T1 sequence (Q96EB6 1-747): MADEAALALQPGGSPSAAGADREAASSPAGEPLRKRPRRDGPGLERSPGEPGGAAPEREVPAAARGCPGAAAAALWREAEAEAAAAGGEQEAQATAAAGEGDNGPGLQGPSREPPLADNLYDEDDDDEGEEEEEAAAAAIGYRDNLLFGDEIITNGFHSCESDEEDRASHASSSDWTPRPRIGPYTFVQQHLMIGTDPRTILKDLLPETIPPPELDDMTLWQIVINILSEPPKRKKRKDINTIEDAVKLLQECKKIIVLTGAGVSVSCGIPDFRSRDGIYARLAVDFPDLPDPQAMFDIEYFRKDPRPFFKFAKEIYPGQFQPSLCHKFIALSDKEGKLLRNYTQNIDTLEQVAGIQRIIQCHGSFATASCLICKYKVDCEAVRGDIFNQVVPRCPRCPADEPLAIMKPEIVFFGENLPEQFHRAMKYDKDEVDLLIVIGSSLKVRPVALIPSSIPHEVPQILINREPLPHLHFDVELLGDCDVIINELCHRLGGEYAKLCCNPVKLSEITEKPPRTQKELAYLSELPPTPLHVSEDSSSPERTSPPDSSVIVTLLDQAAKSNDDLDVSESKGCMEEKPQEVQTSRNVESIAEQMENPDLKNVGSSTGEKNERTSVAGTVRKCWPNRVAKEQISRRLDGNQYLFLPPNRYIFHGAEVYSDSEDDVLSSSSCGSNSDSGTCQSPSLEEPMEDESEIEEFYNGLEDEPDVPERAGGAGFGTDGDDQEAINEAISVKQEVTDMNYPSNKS
In short: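 Recombinant human SIRT1 labelled with RED-NHS dye (30 min, room temperature, dark) and gel-filtered; pre-test checked labelling, adsorption and aggregation. Incubated 5 min at 24 °C before MST.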

[13] = tested on: PGC-1α, PPAR-α, CPT-1α, ACC-1, SREBP-1C, FAS, SCD-1 (liver mRNA); format: in vivo, C57BL/6J mice; details: ethanol-fed mice, oral SSa
[14] = mice, after intragastric SSa 50 mg/kg

C[C@H]1O[C@@H](O[C@H]2CC[C@@]3(C)[C@@H](CC[C@]4(C)[C@@H]3C=CC3=C5CC(C)(C)CC[C@]5(CO)[C@@H](O)C[C@]34C)[C@]2(C)CO)[C@H](O)[C@@H](O[C@@H]2O[C@H](CO)[C@@H](O)[C@H](O)[C@H]2O)[C@H]1O [SSB1, Saikosaponin B1]
ethanol-induced lipid droplet accumulation (Oil red O) (HepG2 cells [1]): had no significant effect
maximal (peak) plasma concentration [2, 14]: 105.12 ng/mL
time of first detection in plasma [2, 14]: 0.5 h
time of peak plasma concentration [2, 14]: 1 h
course of plasma level after administration (in words) ([2]; mice): undetectable after 6 h of administration; also recorded: quickly metabolized after administration
ethanol-induced ROS production (HepG2 cells [3]): had no effect on ROS

C[C@H]1O[C@@H](O[C@H]2CC[C@@]3(C)[C@@H](CC[C@]4(C)[C@@H]3C=C[C@]35OC[C@@]6(CCC(C)(C)C[C@H]63)[C@@H](O)C[C@]54C)[C@]2(C)CO)[C@H](O)[C@@H](O[C@@H]2O[C@H](CO)[C@@H](O)[C@H](O)[C@H]2O)[C@H]1O [SSa, Saikosaponin A]
short-term toxicity: pathological changes of liver, kidney, spleen, lung and heart (HE) [4]: no significant pathological changes
intestinal absorption after oral administration [5]: poor absorbance in the intestine when administered orally
toxicity under intravenous injection [5]: marked hemolysis under intravenous injection
hepatic SIRT1 protein abundance over time (SIRT1 [6]): enhanced hepatic SIRT1 protein abundance at 4–12 h
body weight with hepatic SIRT1 knockdown ([7]; SSa administration for 7 days): had no effect on body weight
NAD+/NADH with hepatic SIRT1 deficiency ([7]; ethanol-fed mice, oral SSa): the increase of NAD^+/NADH induced by SSa was also inhibited
hepatic pathology and lipid deposition with hepatic SIRT1 deficiency ([7]; ethanol-fed mice, oral SSa): prevents the SSa’s improvement in alcohol-induced hepatic pathology and lipid deposition
liver function recovery with hepatic SIRT1 knockdown ([7]; ethanol-fed mice, oral SSa): mitigated SSa’s improvement in alcohol-induced liver function recovery
liver PGC-1α, PPAR-α and Deptor protein with SIRT1 deficiency [8]: decreases the expression of PGC-1α, PPAR-α and Deptor induced by SSa treatment
body weight and liver index ([9]; SSa 5, 10, 15 mg/kg oral): improved body weight and liver index in a dose-dependent manner
NAD+/NADH ratio in liver homogenate ([9]; oral SSa): increased the NAD^+/NADH ratio
TC and TG in liver homogenate ([9]; oral SSa): significantly reduced alcohol-induced TC and TG accumulation in the liver
liver function and plasma TC, TG, γ-GT, De Ritis ratio ([9]; oral SSa): significantly ameliorated liver function and reduced the plasma TC, TG, γ-GT content and De Ritis ratio
liver lipid deposition (Oil red O staining) ([9]; oral SSa): reduced alcohol-induced liver lipid deposition in a dose-dependent manner
liver pathology (HE staining) ([9]; oral SSa): improves liver pathological injury
ethanol-induced lipid droplet accumulation (Oil red O) (HepG2 cells [1]): significantly reduced the lipid droplet accumulation induced by ethanol
maximal (peak) plasma concentration [2, 14]: 63.31 ng/mL
course of plasma level after administration (in words) ([2]; mice): almost completely metabolized after 2 h of administration
course of plasma level after administration (in words) ([2]; mice, listed as SSA): quickly metabolized after administration
Tmax ([2]; mouse, plasma, po, 50 mg/kg): 30 min
SIRT1 entry into the nucleus (liver immunofluorescence) (SIRT1 [10]): promoted SIRT1 entry into the nucleus
ethanol-induced ROS production (HepG2 cells [3]): significantly limited ethanol-induced ROS production
liver mRNA of SREBP-1C and its target genes [11]: decreased the elevation of SREBP-1C, ACC-1, FAS and SCD-1 induced by alcohol
alcohol-induced decrease of SIRT1 expression in the liver ([11]; mRNA and protein (Fig. 2I, J)): can reverse this phenomenon
Kd [12]: ~25.2 µM
liver PGC-1α, PPAR-α, CPT-1α mRNA with SIRT1 knockdown [13]: inhibits the upregulation of PGC-1α, PPAR-α, CPT-1α induced by SSa
liver mRNA of SREBP-1C, ACC1, FAS and SCD-1 ([13]; reversed by SIRT1 knockdown): decreased the mRNA expression of SREBP-1C, ACC1, FAS and SCD-1
